MsrA act: activators of bovine methionine sulfoxide reductase A; purified bovine MsrA, absorbance read-out; activation, % at 10.6 µM; 0.3% of 360,000 active; AID 602163; in the data active means activation above about 7.5%;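 further: 0% = vehicle and 100% = reference activator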
procasp3 activ: activators of human procaspase-3; P42574; recombinant procaspase-3 D3A, Ac-DEVD-pNA absorbance 405 nm; activation, % at 8.5 µM; 0.11% of 330,000 active;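 active means activation above the mean of all tested compounds plus 3 SD, cut at about 21% in these data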;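 further: 0% = DMSO alone and 100% = DMSO wells spiked with extra 5 µM PC-3 D3A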
Target sequence (P42574 whole entry D9A/D28A/D175A): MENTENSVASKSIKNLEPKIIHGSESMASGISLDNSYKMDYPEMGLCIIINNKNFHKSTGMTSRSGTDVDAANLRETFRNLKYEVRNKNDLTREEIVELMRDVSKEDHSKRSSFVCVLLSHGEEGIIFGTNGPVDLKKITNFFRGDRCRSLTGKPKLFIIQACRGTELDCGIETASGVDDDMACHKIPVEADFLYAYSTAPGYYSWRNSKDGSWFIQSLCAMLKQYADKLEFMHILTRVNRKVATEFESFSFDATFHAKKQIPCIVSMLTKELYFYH
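System: Procaspase-3 D3A mutant. Medium: Zinc-free 300 mM NaCl, 50 mM HEPES, 0.01% Triton X-100. Schedule: 1 h preincubation plus 2 h reaction at 25 °C. Measured by: 405 nm absorbance of p-nitroaniline, reads at 0 and 120 min. Read-out: percent activation relative to control range.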
MsrA inh: inhibitors of bovine MsrA | purified bovine MsrA, absorbance read-out | 0.75% of 360,000 active | inhibition, % at 15.5 µM;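 further: 0% = vehicle wells with enzyme and 100% = reference inhibitor wells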
proCasp7 act: counter-screen: procaspase-7 (human) activation; 0.093% of 330,000 active; activation, % at 8.5 µM; P55210; recombinant procaspase-7, Ac-DEVD-pNA absorbance 405 nm; D23A/D198A/D206A triple mutant, cannot self-cleave; scale: DMSO 0, 5 µM enzyme 100;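 active means percent activation above the screen-wide mean plus 3 SD, cut at about 25% in these data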
Target sequence (P55210 whole entry D23A/D198A/D206A): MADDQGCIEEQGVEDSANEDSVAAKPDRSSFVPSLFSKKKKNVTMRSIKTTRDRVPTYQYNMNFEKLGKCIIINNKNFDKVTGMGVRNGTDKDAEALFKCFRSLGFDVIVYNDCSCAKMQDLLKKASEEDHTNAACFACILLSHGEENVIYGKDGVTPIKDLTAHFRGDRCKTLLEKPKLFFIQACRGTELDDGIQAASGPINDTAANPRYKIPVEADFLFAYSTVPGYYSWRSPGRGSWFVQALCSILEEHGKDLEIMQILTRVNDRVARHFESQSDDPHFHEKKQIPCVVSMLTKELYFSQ
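Replicates: singlicate. Assay system: Procaspase-7 triple mutant (PC-7 D3A). Signal: 405 nm absorbance of p-nitroaniline. Times: 1 h preincubation, 2 h reaction. Buffer or medium: Zinc-free HEPES pH 7.4 with 300 mM NaCl, 0.01% Triton X-100. Also added: DEVD-pNA substrate. Benchmarks: DMSO wells as 0%, DMSO with 5 µM added PC-7 as 100%.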
MsrA conf: confirmation of bovine MsrA inhibitors; shares compounds with MsrA inh; inhibition, % at 15.5 µM; purified bovine MsrA, absorbance read-out; 41% of 2,300 active;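 further: coupled to thioredoxin reductase with NADPH and selenocystamine and DMSO as substrate; 0% = vehicle only and 100% = full effect of reference inhibitor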
The depositor's hits bear a star. Rows were chosen to be rich in hits. Some 1.2% of all compounds tested hit in one or more screens of this group. Unless noted, no stated cut-off is given here; in the data, active means inhibition above about 4.5%; inactive means the rest.

CCOC(=O)C1=Nc2ccccc2C1=[N+]=[N-] was read as MsrA act -6, procasp3 activ -4, MsrA inh 5.7*, proCasp7 act 2 and MsrA conf 3.
`CCOC(=O)C1=CCN(S(=O)(=O)c2ccc(Br)cc2)C1c1cccc(F)c1` (stereo not given) gave MsrA inh 0.
For CCOC(=O)C(/C=C(\C#N)C(=O)OCC)=C(/N)N1CCN(c2c(C)cccc2C)CC1 the results were MsrA act -1, procasp3 activ -6, MsrA inh 1 and proCasp7 act 10.
Cc1ccccc1C(=O)N[C@H](C(=O)N1CCC[C@H]1C(=O)NC1CCCC1)C1CCCCC1 was read as MsrA inh 0.
COC(=O)[C@]12C[C@H](CC(=O)NCc3ccc(OC)c(OC)c3)C(=O)N(Cc3ccccc3)C1=C[C@H](C(C)(C)C)O[C@@H]2C was read as MsrA inh 0.
O=C(COC(=O)c1ccc([N+](=O)[O-])s1)Nc1ccc(Cl)cn1 was read as MsrA act 7, procasp3 activ -4, MsrA inh 1 and proCasp7 act 3.
Screening COc1cc(/C=C2/NC(=O)NC2=O)cc(Br)c1OCc1cccc(C(=O)O)c1 returned MsrA act 4, procasp3 activ 2, MsrA inh 5.9*, proCasp7 act 2 and MsrA conf 3.
COc1ccc(-n2c(O)cnc2Nc2nc(C)cc(C)n2)cc1OC was read as MsrA act -3, procasp3 activ 4, MsrA inh 15*, proCasp7 act 1 and MsrA conf 6.5*.
COc1cc(C(=O)NCC(=O)N/N=C/c2ccc(-c3cccc([N+](=O)[O-])c3)o2)cc(OC)c1OC was read as MsrA act -2, procasp3 activ -4, MsrA inh 5.3*, proCasp7 act 0 and MsrA conf 3.
`CCCCN1CC(COCc2ccccc2)Oc2cccc(Oc3ccc(SC)c(C)c3)c2S1(=O)=O` (stereo not given) gave MsrA inh 0.
O=C(O)c1cccc(N/N=C/c2cn(-c3ccccc3)nc2-c2cccs2)c1 was read as MsrA act -3, procasp3 activ 3, MsrA inh 13*, proCasp7 act -1 and MsrA conf 7.3*.
Screening COc1c(O)ccc(/C=N/NC(=O)c2ccc3c(c2)OCCO3)c1[N+](=O)[O-] returned MsrA act -6, procasp3 activ -2, MsrA inh 7.2*, proCasp7 act -11 and MsrA conf 4.
Screening CCSc1nc2sc3c(c2c(=O)n1-c1ccccc1)CCN(C)C3 returned MsrA act -3, procasp3 activ 0, MsrA inh 2 and proCasp7 act 6.
For O=C(/C=C/c1cccs1)Nc1nccs1 the results were MsrA act -6, procasp3 activ -5, MsrA inh 6.4*, proCasp7 act 6 and MsrA conf 7.2*.
O=C1C(Cl)=C(N2CCOCC2)C(=O)N1CCc1ccccc1 was read as MsrA act -2, procasp3 activ 2, MsrA inh 3 and proCasp7 act -1.
CN(C(=O)CCc1cn(C)c2ccccc12)c1ccc(Oc2cccnc2)cc1 was read as MsrA inh -1.
`COc1ccc(/C=C2\SC(=O)N(CCNC(=O)C3CSC4(C)CCC(=O)N34)C2=O)cc1` (stereo not given) gave MsrA act -8, procasp3 activ 14, MsrA inh 6.4*, proCasp7 act -1 and MsrA conf 3.
Screening CCc1cccc(C)c1NC(=O)c1cc(=O)[nH]c2ccc(S(=O)(=O)N3CCOCC3)cc12 returned MsrA act -1, procasp3 activ 0, MsrA inh 17*, proCasp7 act -3 and MsrA conf 28*.
For COC(=O)c1[nH]c2ccc(F)cc2c1NS(=O)(=O)c1ccc(OC)cc1OC the results were MsrA act -1, procasp3 activ -5, MsrA inh 1 and proCasp7 act 1.
`O=C(Nc1cccc(C(=O)O)c1)/C(=C\c1ccccc1)NC(=O)c1ccccc1` gave MsrA act -5, procasp3 activ 1, MsrA inh 3 and proCasp7 act 1.
COc1cccc(CNC(=O)[C@H]2CCCN2C(=O)[C@H]2CCCN2C(=O)N2CCCCC2)c1 was read as MsrA inh 0.
`O=C(CCN1C(=O)S/C(=C/c2ccccc2)C1=O)Nc1ccc(O)c(C(=O)O)c1` gave MsrA act 0, procasp3 activ -1, MsrA inh 6.5*, proCasp7 act 5 and MsrA conf 4.
COc1cc(/C=N/NC(=O)c2ccc3c(c2)OCCO3)cc(Cl)c1O was read as MsrA act -9, procasp3 activ -2, MsrA inh 6.0*, proCasp7 act -6 and MsrA conf 5.0*.
For CC(C)(C)S(=O)N1C[C@@H]2CC(=O)C(c3ccccc3)=C2[C@H]1CCO (stereo not given in full) the results were MsrA inh 0.
Screening Nc1ccc(-c2nc3ccc(N)cc3[nH]2)cc1 returned MsrA act -3, procasp3 activ 0, MsrA inh 5.5*, proCasp7 act -3 and MsrA conf 4.
For Fc1ccccc1Nc1nc2ccccc2n2nnnc12 the results were MsrA act -4, procasp3 activ -1, MsrA inh 11*, proCasp7 act 0 and MsrA conf 7.3*.
Screening O=C(NNC(=S)Nc1cccc(C(F)(F)F)c1)c1ccncc1 returned MsrA act -2, MsrA inh 4.8* and MsrA conf 1.
`Cn1ccsc1=NC(=O)c1cccc(C#N)c1` gave MsrA act -3, procasp3 activ 2, MsrA inh 5.5*, proCasp7 act -2 and MsrA conf 1.
`O=c1cc(-c2ccc(O)c(O)c2)oc2c(C3O[C@H](CO)[C@@H](O)[C@H](O)[C@H]3O)c(O)cc(O)c12` (stereo not given in full) gave MsrA act -4, procasp3 activ -15, MsrA inh 5.6*, proCasp7 act 12 and MsrA conf 4.
Screening CCCCCCSC1=C(C#N)C(=O)NC2(CCCCC2)S1 returned MsrA act -9, procasp3 activ 3, MsrA inh 5.2*, proCasp7 act -5 and MsrA conf 4.
Screening CCN(CC)S(=O)(=O)c1nnc(NC(=O)c2ccco2)s1 returned MsrA act -3, procasp3 activ -3, MsrA inh 6.6*, proCasp7 act 5 and MsrA conf 3.
`CO/N=C/C(C#N)=C/c1ccc(OC)c(OC)c1` gave MsrA act -4, procasp3 activ -4, MsrA inh 5.1*, proCasp7 act -4 and MsrA conf 3.
Screening Cc1cc(=O)[nH]c(N/N=C/c2c(F)c(F)c(F)c(F)c2F)n1 returned MsrA act 0, procasp3 activ 0, MsrA inh 1 and proCasp7 act 12.
Screening CCNC(=S)N/N=C/c1cccc(/C=N/NC(=S)NCC)c1 returned MsrA act -5, procasp3 activ 2, MsrA inh 1 and proCasp7 act 1.
For CN(C(=O)c1cccc(NC(=O)Cc2ccc(NC(=O)C3CCN(C(=O)CCc4ccccc4)CC3)cc2)c1)C1CCCC1 the results were MsrA inh -1.
`CC1CCCN(c2cccc3c2S(=O)(=O)N([C@H](C)c2ccccc2)C[C@@H](COCc2ccccc2)O3)C1` (stereo not given in full) gave MsrA inh -2.

Source: PubChem (The Scripps Research Institute Molecular Screening Center)
